Reference: article PMC7557569 (RSC Medicinal Chemistry, 2020)

Tests used:
EphA3 = target: T1, EphA3 (Homo sapiens, UniProt P29320); conditions: EphA3, DSF; first generation inhibitors; ref 8d; cited from earlier work
T1 sequence (P29320 21-983): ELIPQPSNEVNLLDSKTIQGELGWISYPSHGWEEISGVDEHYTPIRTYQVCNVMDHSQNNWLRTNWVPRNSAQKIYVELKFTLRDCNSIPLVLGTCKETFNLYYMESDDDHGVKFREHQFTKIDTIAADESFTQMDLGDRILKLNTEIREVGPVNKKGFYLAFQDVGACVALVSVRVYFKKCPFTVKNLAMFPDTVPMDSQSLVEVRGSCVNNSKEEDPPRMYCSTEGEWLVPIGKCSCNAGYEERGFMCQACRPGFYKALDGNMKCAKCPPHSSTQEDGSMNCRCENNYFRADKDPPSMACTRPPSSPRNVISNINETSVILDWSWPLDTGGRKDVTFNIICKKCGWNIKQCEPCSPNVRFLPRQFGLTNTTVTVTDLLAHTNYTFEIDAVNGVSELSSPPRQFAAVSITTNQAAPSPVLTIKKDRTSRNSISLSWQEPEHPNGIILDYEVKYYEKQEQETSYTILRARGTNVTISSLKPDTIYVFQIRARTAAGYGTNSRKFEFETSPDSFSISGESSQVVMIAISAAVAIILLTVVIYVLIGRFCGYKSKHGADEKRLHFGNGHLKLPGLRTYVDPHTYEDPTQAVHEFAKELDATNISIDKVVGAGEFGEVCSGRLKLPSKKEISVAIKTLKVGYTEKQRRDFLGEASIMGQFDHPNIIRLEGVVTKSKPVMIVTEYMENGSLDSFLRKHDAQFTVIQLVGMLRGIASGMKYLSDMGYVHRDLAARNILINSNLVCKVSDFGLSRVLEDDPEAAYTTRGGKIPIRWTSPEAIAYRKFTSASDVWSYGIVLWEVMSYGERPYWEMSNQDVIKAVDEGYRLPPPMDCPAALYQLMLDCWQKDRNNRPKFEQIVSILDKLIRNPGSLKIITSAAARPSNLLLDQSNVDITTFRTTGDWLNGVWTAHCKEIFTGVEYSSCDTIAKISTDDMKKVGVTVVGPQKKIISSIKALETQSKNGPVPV

[1] = system: human umbilical vein endothelial cells (HUVEC); conditions: HUVEC tube formation; previously developed inhibitors; cited from earlier work
RI-1 cell line xenograft = assay: Mouse xenograft model with the ABC DLBCL RI-1 cell line; assay type: in vivo; conditions: NOD-Scid mice, RI-1 xenograft; for tolerability / general toxicity and body weight: 100 mg kg^-1 IP
Method in brief: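 NOD-Scid mice were inoculated subcutaneously with RI-1 ABC-DLBCL cells (15 × 10^6). They were split into groups of n = 4 given test compound at 100 mg kg−1 IP once every 5 days, or control vehicle. Tumor volume (mm3) and body weight were followed to day 15.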

K-562 cell line = assay: NCI-60 cancer cell line panel, growth inhibition; assay type: cell-based; conditions: Homo sapiens, K562

Row | SMILES | Thermal shift (ΔTm) (EphA3) [°C] | inhibition of total branching points [1] [%] | inhibition of total loops [1] [%] | inhibition of tube length [1] [%] | tolerability / general toxicity and body weight (RI-1 cell line xenograft) | GI50 (K-562 cell line) [nM] | xenograft tumor size versus control group (RI-1 cell line xenograft; 100 mg kg^-1 IP once every 5 days, day 15)
1 | Cc1ccc(O)cc1-n1c(N)c(C(N)=O)c2nc3ccccc3nc21 [Compound 1] | 11.2 | 23 | 21 | 9 | – | – | –
2 | NC(=O)c1c(N)n(-c2ccc(NC(=O)Nc3cccc(C(F)(F)F)c3)cc2)c2nc3ccccc3nc12 [Compound 2] | – | 9 | 13 | 5 | – | – | –
3 | Cc1ccc(-n2nc(C(C)(C)C)cc2NC(=O)Nc2ccc(-n3c(N)c(C(N)=O)c4nc5ccccc5nc43)cc2)cc1 [Compound 8a] | – | – | – | – | very toxic already after the first dose | 31 | –
4 | CC(C)(C)c1cc(NC(=O)Nc2ccc(-n3c(N)c(C(N)=O)c4nc5ccccc5nc43)cc2)n(-c2ccc3ncccc3c2)n1 [Compound 8b] | – | – | – | – | well tolerated with no general toxicity or body-weight loss | < 10 | three times smaller
